In the library only some 2.2% were active in any assay of this set; here they are far more common.
VIM-2 inhibitor – inhibitors of Pseudomonas aeruginosa VIM-2 metallo-beta-lactamase; purified VIM-2, nitrocefin hydrolysis, epi-absorbance fluorescence; inhibition, % at 5.6 µM; hit rate 0.89% among 290,000;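 active means inhibition above the mean of all tested compounds plus 3 SD, cutoff set per screening run, cut at about 7.5% in these data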;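 further: red hydrolysis product quenches plate fluorescence so inhibitors raise well fluorescence; 0% = enzyme with DMSO and 100% = DMSO without enzyme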
MEX-5 binding – C. elegans MEX-5 TCR-2 RNA binding activity. Q9XUB2. MEX-5/FITC-TCR2 RNA binding, fluorescence polarization; active compounds read low. activity score (negative = inhibition of binding), % at 10 µM. hit rate 0.38% among 300,000. AID 1832;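 active means inhibition past about -25% in most replicates, and total fluorescence under double the plate's negative control median, limit read from the data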;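 further: 0% = DMSO and -100% = 5 µM competing unlabeled TCR2 RNA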
Target sequence (Q9XUB2 whole entry, looked up): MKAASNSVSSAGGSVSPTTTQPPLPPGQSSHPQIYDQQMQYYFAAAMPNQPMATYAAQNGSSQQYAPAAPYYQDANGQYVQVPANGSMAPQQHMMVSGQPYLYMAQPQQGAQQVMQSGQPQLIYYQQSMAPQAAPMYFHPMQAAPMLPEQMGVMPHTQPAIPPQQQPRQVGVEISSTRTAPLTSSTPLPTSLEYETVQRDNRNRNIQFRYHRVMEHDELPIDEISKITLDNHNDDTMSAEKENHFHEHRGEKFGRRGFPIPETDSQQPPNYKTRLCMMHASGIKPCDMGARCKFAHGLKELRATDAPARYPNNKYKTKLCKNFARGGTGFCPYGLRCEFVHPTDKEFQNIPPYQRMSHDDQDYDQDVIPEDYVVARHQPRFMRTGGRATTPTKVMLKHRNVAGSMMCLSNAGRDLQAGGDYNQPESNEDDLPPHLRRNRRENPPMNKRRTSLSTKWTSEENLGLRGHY
EBV gp42 inh – blocks Epstein-Barr virus glycoprotein 42 binding. Q1HVG2. Fluorescence polarization binding assay, mP read-out. inhibition, % (tested at 21.74 µM). hit rate 0.42% among 220,000. AID 1085; in the data active means inhibition above about 50%
IMP-1 inh-1 – inhibitors of Pseudomonas aeruginosa IMP-1 metallo-beta-lactamase | hit rate 0.45% among 290,000 | AID 1556 | purified IMP-1, nitrocefin hydrolysis, epi-absorbance fluorescence | inhibition, % at 5.6 µM;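 active means inhibition above the mean plus 3 SD of all compounds in the same screening run, cut at about 4.5% in these data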;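 further: 0% = IMP-1 with DMSO and 100% = DMSO wells lacking enzyme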
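Material – recombinant IMP-1 enzyme, purified · Amount – IMP-1 0.2 nM before substrate addition · Medium – HEPES buffer pH 7.1 with ZnSO4 and Brij 35 · Timing – 25 °C, 15 min preincubation, 25 min reaction · Measured by – plate fluorescence quenching by hydrolysis product, ex 480/em 530 nm · Read-out – percent enzyme inhibition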
GLD-1 TGE inh – GLD-1-TGE RNA interaction inhibition (C. elegans); Q17339; purified GLD-1 + fluorescein TGE RNA, fluorescence polarization; inhibition, % at 5.96 µM; hit rate 0.44% among 320,000;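 active means percent inhibition above a per-plate cutoff, the plate mean of test compounds plus 3 SD, cut at about 30% in these data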;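 further: 0% = DMSO wells with GLD-1 and probe and 100% = wells lacking GLD-1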
BCLXL inh – Bcl-xL (human) inhibition; Q07817; GST-Bcl-xL / FITC-Bim BH3 peptide fluorescence polarization; inhibition, % at 10.9 µM; hit rate 0.7% among 320,000;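 active means inhibition above the mean of all tested compounds plus 3 SD, cutoff set per campaign, cut at about 30% in these data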;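 further: 0% = DMSO wells and 100% = unlabeled Bim-BH3 peptide competitor; inhibitors lower millipolarization by displacing the labeled peptide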
IMP-1 inh-2 – IMP-1 inhibition, counter-screen for VIM-2 inhibitors | shares compounds with VIM-2 inhibitor | purified IMP-1, nitrocefin hydrolysis, epi-absorbance fluorescence | inhibition, % at 5.6 µM | 1,300 tested, under 10 active | AID 1856; call rule not given here;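 further: 0% = enzyme with vehicle and 100% = vehicle without enzyme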
VIM-2 FRET inh – VIM-2 FRET inhibition, artifact counter-screen; inhibition, % at 5.6 µM; AID 1857; hit rate 23% among 1,300; purified VIM-2, CCF2 FRET substrate hydrolysis; shares compounds with VIM-2 inhibitor;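 active means inhibition above the mean of all tested compounds plus 3 SD, cut at about 19% in these data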;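 further: 0% = VIM-2 plus DMSO and 100% = no enzyme wells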
TEM-1 inh – blocks E. coli TEM-1 beta-lactamase in VIM-2 selectivity screen. shares compounds with VIM-2 inhibitor. Purified TEM-1, nitrocefin hydrolysis, epi-absorbance fluorescence. inhibition, % at 5.6 µM. hit rate 3% among 1,300. AID 1866;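 active means inhibition above that campaign's mean inhibition plus 3 SD, cut at about 0.46% in these data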;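 further: 0% = TEM-1 with DMSO and 100% = TEM-1 with 100 µM potassium clavulanate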
Target sequence (P62593 whole entry, looked up): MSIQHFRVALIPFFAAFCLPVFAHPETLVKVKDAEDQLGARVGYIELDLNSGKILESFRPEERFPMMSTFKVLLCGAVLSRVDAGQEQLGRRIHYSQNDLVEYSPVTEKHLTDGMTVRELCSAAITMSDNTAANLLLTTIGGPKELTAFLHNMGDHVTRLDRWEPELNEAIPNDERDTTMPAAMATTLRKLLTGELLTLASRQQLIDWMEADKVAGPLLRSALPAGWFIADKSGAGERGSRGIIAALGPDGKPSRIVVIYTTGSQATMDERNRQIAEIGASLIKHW
VIM-2 inh conf – confirmation of P. aeruginosa VIM-2 metallo-beta-lactamase inhibitors | shares compounds with VIM-2 inhibitor | purified VIM-2, nitrocefin hydrolysis, epi-absorbance | inhibition, % at 5.6 µM | hit rate 96% among 1,300 | AID 2187;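 active means inhibition of the VIM-2 beta-lactamase enzyme above about 11% from the earlier first-round screen, limit read from the data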;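 further: 0% = VIM-2 with DMSO and 100% = buffer wells without enzyme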
Starred values were filed as active, the others as inactive; / = no result shown.

SMILES | VIM-2 inhibitor | MEX-5 binding | EBV gp42 inh | IMP-1 inh-1 | GLD-1 TGE inh | BCLXL inh | IMP-1 inh-2 | VIM-2 FRET inh | TEM-1 inh | VIM-2 inh conf
CN1CCN(Cc2cc(=O)oc3cc4c(cc23)CCC4)CC1 | 18* | -2 | -12 | -3 | 1 | 2 | -4 | 1 | -6 | 30*
Cc1ccc(OCC(=O)NNC(=O)C2CSC3(C)CCC(=O)N23)cc1 (stereo not drawn) | / | 1 | / | / | 6 | -1 | / | / | / | /
O=C(NNS(=O)(=O)c1ccc(F)cc1)c1cc(Cl)ccc1O | -3 | -4 | / | -5 | / | / | / | / | / | /
Cc1cc(N/N=C/c2ccc(N(C)C)cc2)c2ccccc2n1 | 4 | -2 | / | -3 | 2 | 3 | / | / | / | /
COc1ccc(C2C=C(c3ccc(C)cc3)Nc3ncnn32)cc1 (stereo not drawn) | 1 | -6 | 38 | 1 | / | / | / | / | / | /
CN1CCN(CCP(=O)(c2ccccc2)c2ccccc2)CC1 | -2 | 2 | 3 | -1 | -2 | -2 | / | / | / | /
CCN(CC)CCCNC(=O)c1cc2c(=O)n(C)c3ccccc3c2n1C | 22* | 0 | -10 | -2 | -5 | 2 | -3 | 1 | -5 | 30*
CCn1c(SCC(=O)N2CCN(C)CC2)nc2c1c(=O)n(C)c(=O)n2C | 55* | 0 | / | -2 | -4 | -3 | -4 | -4 | -5 | 63*
CC(=O)NNC(=O)CCn1c2c(c3ccccc31)CCCC2 | -4 | -3 | -16 | -1 | 9 | 9 | / | / | / | /
Cc1cc(C)c2c(c1)c1nnc(SCCN3CCCCC3)nc1n2C | 23* | -1 | / | 1 | / | / | -3 | 1 | -6 | 33*
N#Cc1c(=O)c2nc(NCCCO)ncc2n2c(=O)c3ccccc3[nH]c12 | -2 | 2 | -9 | -1 | 0 | 14 | / | / | / | /
COc1ccc(OC)c(N(/C(N)=N/c2nc(C)cc(C)n2)S(=O)(=O)c2ccc(NC(C)=O)cc2)c1 | 1 | 2 | / | 0 | 2 | 0 | / | / | / | /
CCOc1ccccc1C(=O)Nc1cccc(-c2ccc3nncn3n2)c1 | 21* | 0 | 3 | 0 | 0 | 1 | -3 | 1 | -8 | 31*
CC(NS(=O)(=O)c1ccc2c(c1)C(=O)c1cc(S(=O)(=O)NC(C)C(=O)O)ccc1-2)C(=O)O (stereo not drawn) | 18* | -1 | / | -2 | 2 | 12 | -3 | 21* | -6 | 19*
COC(=O)c1ccc(N(CC(=O)NC2CCCC2)C(=O)c2ccc(C)s2)cc1 | -5 | -1 | / | -6 | 0 | 1 | / | / | / | /
C[C@@H]1O[C@@H](O[C@H]2[C@H](O[C@H]3C[C@]4(C)C(C[C@@H](O)C5C([C@]6(C)CC[C@@H](C(C)(C)O)O6)CC[C@]54C)[C@@]4(C)CC[C@H](O)C(C)(C)C34)O[C@H](CO)[C@@H](O)[C@@H]2O)[C@H](O)[C@H](O)[C@H]1O (stereo partly drawn) | / | / | / | / | 7 | / | / | / | / | /
Cc1ccc(NC(=O)Cn2cc([N+](=O)[O-])nc2C)cc1C | -1 | 0 | / | -2 | -2 | -1 | / | / | / | /
CCn1nccc1C(=O)Nc1cccc(C)c1C | -1 | -4 | / | 17* | 1 | 8 | / | / | / | /
CC(OC(=O)c1cccc(S(=O)(=O)N(C)C)c1)C(=O)NCc1ccc2c(c1)OCO2 (stereo not drawn) | / | 1 | / | / | -3 | 0 | / | / | / | /
CN1C(=O)/C(=C2\SC(N3CCCCCC3)=NC2=O)c2ccccc21 | 13* | -8 | -6 | -3 | -4 | 6 | -4 | -7 | -9 | 26*
Cc1ccc(-c2nn3c(C)nnc3c3ccccc23)cc1S(=O)(=O)N1CCN(CCO)CC1 | 61* | 0 | 10 | -3 | 5 | 4 | -2 | -3 | -2 | 73*
Cc1ccc(-c2nn3c(C)nnc3c3ccccc23)cc1S(=O)(=O)NCCO | 30* | 0 | -5 | -4 | -1 | 9 | -3 | 3 | -6 | 37*
Cc1cc(-c2nn3c(-c4ccccc4)nnc3s2)c2ccccc2n1 | 13* | -1 | -9 | -4 | 7 | 3 | -3 | 10 | -4 | 35*
Cc1cc(C(=O)CCC(=O)N2CCN(c3ccccc3)CC2)c(C)s1 | / | 1 | / | / | -2 | 5 | / | / | / | /
COc1cccc(C2c3[nH]c4ccccc4c3C[C@H]3C(=O)N(CCCO)CC(=O)N23)c1OC (stereo partly drawn) | -2 | 1 | / | -3 | 1 | 1 | / | / | / | /
SMILES | VIM-2 inhibitor | MEX-5 binding | EBV gp42 inh | IMP-1 inh-1 | GLD-1 TGE inh | BCLXL inh | IMP-1 inh-2 | VIM-2 FRET inh | TEM-1 inh | VIM-2 inh conf
O=C(O)c1ccccc1NS(=O)(=O)c1cccc(-n2sc3ccccc3c2=O)c1 | 19* | -50* | / | -1 | 10 | 23 | -3 | -24 | -7 | 17*
CSc1nc2sc3c(c2c(=S)[nH]1)CC(C)(C)OC3 | 15* | 0 | / | -2 | / | / | -3 | 21* | -7 | 19*
COC(=O)c1[nH]c2cc(OC)ccc2c1NC(=O)CCN1CCN(c2ccccc2)CC1 | -3 | -2 | -19 | 0 | 3 | 3 | / | / | / | /
COc1cc(Nc2cc(C)nc3nc(C)nn23)cc(OC)c1OC | 13* | -1 | -4 | -2 | 5 | 1 | -3 | -2 | -6 | 33*
O=C(CSc1nnc(NC(=O)c2cccc(F)c2)s1)NCC1CCCO1 (stereo not drawn) | 17* | -2 | / | -1 | 7 | 4 | -2 | 26* | -5 | 15*
COc1ccc(Nc2c3c(nc4ccccc24)CCC3)c(OC)c1 | 19* | 1 | / | 0 | -12 | 1 | -5 | -3 | -8 | 22*
O=C(c1cccc(Cl)c1)N1CCCC(C(=O)N2CCN(c3ccccc3)CC2)C1 (stereo not drawn) | -2 | 0 | / | -1 | 4 | -4 | / | / | / | /
CCOC(=O)C1C(c2ccccc2)C(C(=O)OCC)C1c1ccccc1 (stereo not drawn) | -1 | -1 | -10 | 0 | 3 | 5 | / | / | / | /
O=C(Nn1c(O)c(C=C2N=c3ccccc3=N2)sc1=S)c1ccccc1 | -5 | -1 | 9 | -5 | 6 | 2 | / | / | / | /
Cc1nnc(C)c2c(C)n(-c3ccccc3)c(C)c12 | -1 | -1 | / | -2 | / | / | / | / | / | /
O=C(CN1CCOCC1)n1c2c(c3ccccc31)CCCC2 | 13* | 0 | 0 | -1 | 2 | 2 | -4 | 6 | -7 | 5
COc1cnc(-c2ccccn2)nc1N(C)c1ccccc1 | 37* | 3 | / | -5 | 4 | -1 | -4 | -35 | -3 | 47*
C[n+]1cccc(/C=N/Nc2nc(Cl)c(C#N)c(Cl)c2Cl)c1 | 41* | -5 | -14 | -3 | 3 | 17 | -3 | 32* | -6 | 57*
